The values below come from ChEMBL document CHEMBL4513216, “Probing the Open Global Health Chemical Diversity Library for Multistage-Active Starting Points for Next-Generation Antimalarials” (ACS Infect Dis, 2020).

This series in a line: Toxicity liver stage against HepG2, at 10uM. Type of series: cell-based. The arrangement: test concentration 10 uM, cell line HepG2-A16-CD81EGFP. The settings on record: human, HepG2-A16-CD81EGFP cells; read-out: INHIBITION
A digest of the protocol:
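Uninfected HepG2-A16-CD81EGFP cells, 3 × 10^3 per well, 1536-well, plated on prespotted compound at 10 μM final, parasite-free screening media added to match infected plates; puromycin 10 μM positive, DMSO 0.5% negative; run in parallel with 48 h PbLuc assay at 37 °C, 5% CO2; viability by CellTiter-Glo luminescence, normalized to controls.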
As for `COc1ccc(NC(=O)c2nc3ccccc3n(C)c2=O)cc1OC`, the cytotoxicity at 10 µM was -7.36%. The same measure for `CC(C)(C)OC(=O)N1CCN(C(=O)c2cnn3c2OCCC3)CC1`: -2%. The same measure for `CCC(=O)N1CCN(c2cc(N(C)C)cnn2)CC1`: 2%; for `COc1ccc(CN2C[C@@H]3CN(S(=O)(=O)C4CC4)C[C@@H]3C2=O)cc1`: -4.01%. For the compound `COCCN1C(=O)CCC12CCCN(C(=O)CC1CC1)CC2` (stereo unspecified), the cytotoxicity at 10 µM was 0.346%. The same measure for `O=C(NC1CC1)c1nc2c(s1)CCCN2c1ccccc1`: -157%; for `O=S(=O)(C1CC1)N1CCOC2(CCCN(c3ccccc3)C2)C1` (stereo unspecified): -4.54%. The same measure for `Cc1cnc(N2C[C@@H]3CCN(CC4CC4)C(=O)[C@H]3C2)nc1`: 3.47%; for `O=S(=O)(C1CC1)N1CCC2(CCCN(c3ncc(F)cn3)C2)C1` (stereo unspecified): 11.5%; for `CC(=O)N1CCC2(CC1)c1ncc(-c3ccccc3)n1CCN2C(C)=O`: 10.5%. The same measure for `COc1ccc(N2CCCC3(C2)CN(c2ncccn2)CCO3)cc1` (stereo unspecified): 15.3%; for `Cc1noc([C@@]23CCO[C@@H]2CCN(C(=O)c2ccsc2)C3)n1`: 9.1%. Regarding `COc1nn(C)c2c1CCCN(C(=O)c1ccsc1)C2`, the cytotoxicity at 10 µM was -0.414%. The same measure for `C[C@@H]1C[C@@H]2CCN(C(=O)c3ccncn3)C[C@H]2O1`: -1.55%; for `CCCNS(=O)(=O)c1cnccc1N1CCN(C(C)C)CC1`: -1.32%; for `CC(=O)c1c(C)nn(S(=O)(=O)c2ccc(C)cc2)c1C`: -1.61%. The same measure for `O=C(Cn1nc(-c2cccs2)ccc1=O)N1CCCCCC1`: -2.7%; for `COC(=O)c1ccn(COc2ccccc2Cl)n1`: 8.99%; for `CCN1CCN(C(=O)c2cc(-c3cccs3)cs2)CC1`: 2.93%. The same measure for `CC(=O)N1CCC(c2nccnc2C)CC1`: -2.82%; for `CN1CCN(C(=O)CCn2c(C(F)(F)F)cc3cccnc32)CC1`: -31.9%; for `O=C(Cc1cccs1)N1CCOC(c2cccc(O)c2)C1` (stereo unspecified): 0.631%. On to `O=C(COCC1CC1)Nc1cc(S(=O)(=O)NC2CC2)ccc1F`, for which the cytotoxicity at 10 µM was -7.63%. The same measure for `CCOC1CCN(C(=O)c2ccc(-c3cccc(C)c3)[nH]c2=O)CC1`: 3.08%; for `CCc1nc(CC)n(CC(=O)N(C)Cc2ccc(F)cc2)n1`: 5.25%. The same measure for `CC(C)C(C)NC(=O)Nc1cccc(OCC#N)c1` (stereo unspecified): -1.13%; for `COc1cc(C)ccc1OCC(=O)NS(=O)(=O)c1cccnc1`: 4.03%. The same measure for `COc1cc(C)ccc1OCCC(=O)N1CCCC(n2cncn2)C1` (stereo unspecified): -2.69%; for `CCc1nc2n(n1)CC(NCc1ccccc1OCC(=O)NC)CC2` (stereo unspecified): 4.57%; for `Cc1c(CS(C)(=O)=O)cccc1NC(=O)CC1CCCC1`: -6.72%. On to `COCCN1CCC(CNC(=O)c2c[nH]c(=O)c(Cl)c2)CC1`, for which the cytotoxicity at 10 µM was found to be 9.05%.

For `COc1ccccc1CC1CCN(C(=O)CCN2CCOC2=O)CC1`, the cytotoxicity at 10 µM was 3.76%. With `COc1cc(C(C)=O)ccc1OCC(=O)N(Cc1ccsc1)C1CC1`, the cytotoxicity at 10 µM turned out to be 1.88%. Take `CC(C)NC(=O)CCNC(=O)Nc1cnn(-c2ccccc2F)c1`: the cytotoxicity at 10 µM stood at 1.21%. The same measure for `CN(Cc1nccn1CC(F)(F)F)C(=O)c1cccc(N(C)C)c1`: 3.92%; for `CC(C)N(C)CC(=O)NCC(Cc1ccc(F)cc1)C(N)=O` (stereo unspecified): 13.6%; for `Cc1cc(NC(=O)C2CCCN(C(=O)NCC(C)C)C2)ccn1` (stereo unspecified): -10.5%. Regarding `Cc1ccc(NS(C)(=O)=O)c(C(=O)NCCC(=O)NC(C)C)c1`, the cytotoxicity at 10 µM was -0.141%. The same measure for `Cc1cc(NC(=O)CN2CCCC(Cn3cncn3)C2)no1` (stereo unspecified): -0.749%; for `Cc1nc(C2(NCc3ccc(C#N)cc3F)CCCC2)no1`: 2.78%; for `CC(C)c1nc2c(n1C)CCN(CCc1ccccn1)C2`: -2.01%. The same measure for `CC(C)(C)CC(=O)NS(=O)(=O)c1ccc(F)cc1C(F)(F)F`: -4.3%; for `Cc1cnn(CCC(=O)Nc2ccc(F)cc2OCC2CC2)c1`: -4.11%. As to `CC(=O)NCCSCCOc1cccc(Br)c1`, the cytotoxicity at 10 µM was 10.1%. The same measure for `Cc1cccc(N(CCC(N)=O)CC(=O)NC2CCCC2)c1`: -20%; for `O=C(Nc1ccccc1)c1ccc(NCc2ccncc2)nn1`: -3.17%. On to `CN(C)c1ccc(NC(=O)N2CCCCCC2c2ccncc2)cn1` (stereo unspecified), for which the cytotoxicity at 10 µM came to 0.462%. Regarding `Cn1ncc2c1C(COCC1CC1)CN(S(=O)(=O)C1CC1)C2` (stereo unspecified), the cytotoxicity at 10 µM was -74.3%. The same measure for `CN(C)C1(CNc2nccc(C3CCCC3)n2)CCOCC1`: -1.3%; for `Cc1cc(N(C)CCN(C)C2CCCC2)n2nc(C)cc2n1`: -6.09%.

`Cn1cnnc1CN1CCC2(CCCN(C3CCCC3)C2=O)C1` (stereo unspecified): the cytotoxicity at 10 µM was -133%. In the case of `COc1ccc(N2CCN(C(=O)Cn3nccc3C)CC2(C)C)cc1`, the cytotoxicity at 10 µM stood at 6.68%. The same measure for `CC(C)c1nc(CN(C)C(=O)C(O)c2ccc(Cl)cc2)cs1` (stereo unspecified): -150%; for `CC1(C)CNC(=O)c2nc(C3CCCN(C(=O)C4CC4)C3)[nH]c2C1` (stereo unspecified): 3.74%.

Regarding `Cc1ncsc1CN1CCC2(CC1)CC(=O)N(Cc1ccc(Cl)cc1)C2`, the cytotoxicity at 10 µM worked out at 6.83%.

Turning to `COCc1nc(N2CC[C@H](N(C)C)C2)c2cnn(C)c2n1`, the cytotoxicity at 10 µM was -6.67%. In the case of `O=C(CSc1ccncc1)NC1CC(=O)N(CCc2ccccc2)C1` (stereo unspecified), the cytotoxicity at 10 µM was 0.318%. As to `CCCc1nnc(N2CCN(c3ccccc3Cl)CC2)o1`, the cytotoxicity at 10 µM is 0.426%. The same measure for `O=C(c1cc(COc2ccc3c(c2)OCO3)[nH]n1)N1CCCO1`: -1.59%; for `CCCN1CCCC2(CCN(Cc3noc(C4CCCC4)n3)C2)C1=O` (stereo unspecified): 0.603%; for `CN(C)CCNC(=O)c1cc2n(n1)CCN(C(=O)CC(C)(C)C)C2`: -1.85%. With `CCOc1ccccc1C(=O)N1CCCC(c2nccn2CCOC)C1` (stereo unspecified), the cytotoxicity at 10 µM came out at 1.1%.

Turning to `OC1(CN2CCCC2)COCCN(c2cc(C(F)(F)F)ccn2)C1` (stereo unspecified), the cytotoxicity at 10 µM was -5.34%.

As to `CCOc1ccc(-c2nc(C(=O)NCC3CCOC3)cs2)cc1` (stereo unspecified), the cytotoxicity at 10 µM was -4.33%. With `Cc1nn(C)c(C)c1C1COCCN1C(=O)c1ccc(Cl)o1` (stereo unspecified), the cytotoxicity at 10 µM was found to be 2.01%. For `CCNC(=O)N(C)C(c1ccccc1)c1ccccn1` (stereo unspecified), the cytotoxicity at 10 µM came out at 1.52%. In the case of `Cc1nc(C(=O)N2CCOC(c3nc(C(C)C)n[nH]3)C2)c[nH]1` (stereo unspecified), the cytotoxicity at 10 µM was -1.58%.

With `c1ccc(Cc2nnc(CN3CCCC(Cn4cncn4)C3)o2)cc1` (stereo unspecified), the cytotoxicity at 10 µM is -4.51%. The same measure for `Cc1cc(C)n(C2CCCN(C(=O)Cc3cn4ccsc4n3)C2)n1` (stereo unspecified): -6.07%; for `Cc1cnc(C(=O)NC(CN2CCCC2=O)c2ccccc2)cn1` (stereo unspecified): -8.8%.

As to `O=C(Nc1ccncc1)C1=NN(c2ccccc2)C(=O)CN1`, the cytotoxicity at 10 µM amounted to 2.76%.

Turning to `Cc1csc(N2CCN(C(=O)CCn3cccn3)CC2)n1`, the cytotoxicity at 10 µM was -9.41%. The same measure for `Cc1nn(C)c(N2CCOCC2)c1CN[C@@H]1c2ccccc2C[C@@H]1O`: -12.2%. The same measure for `CCc1n[nH]c(C2CN(C(=O)c3cc(C(N)=O)cs3)CCO2)n1` (stereo unspecified): -17.5%; for `CC(=O)NC1CCCN(C(=O)Nc2cccnc2-n2cccn2)C1` (stereo unspecified): -15.3%. As for `CCn1ccnc1CN1CCCN(C(=O)COC2CCCCC2)CC1`, the cytotoxicity at 10 µM is -11.7%. The same measure for `CC(=O)Nc1nc(C(=O)NCc2ccc(OC(C)C)nc2)cs1`: -2.45%; for `COc1ccc(C)cc1C(=O)N1CCCC(n2cncn2)C1` (stereo unspecified): -13.3%.

Regarding `Cc1cnn(CC2CCCN2C(=O)c2cn(C)c3ccccc23)c1` (stereo unspecified), the cytotoxicity at 10 µM is -2.12%. The same measure for `CCc1ccsc1C(=O)N1CCCN(Cc2cscn2)CC1`: -4.77%. Consider `CS(=O)(=O)NC1CCCN(C(=O)c2cccnc2)C1` (stereo unspecified), for which the cytotoxicity at 10 µM was -3.75%.

With `Cc1nc(C2CCCN2Cc2nnc(Cc3ccccc3)o2)no1` (stereo unspecified), the cytotoxicity at 10 µM is -5%. As to `Cc1noc(CCCC(=O)NC(C)c2cccnc2)n1` (stereo unspecified), the cytotoxicity at 10 µM was -12.5%. The same measure for `O=C(c1ccc(-n2cccn2)nc1)N1CCC(Nc2cccnn2)CC1`: -1.08%; for `O=C1N(Cc2cccc(Cl)c2)CCC12CCCNC2` (stereo unspecified): -16.5%. Turning to `Cc1ccc(O[C@@H]2C[C@H]3CN(Cc4nccn4C)CCN3C2)cc1`, the cytotoxicity at 10 µM is 3.39%. The same measure for `c1cncc(COCc2nnc3n2CCN(CC2CC2)C3)c1`: -3.03%; for `O=C([C@H]1C[C@@H]2CCN(C3CCOCC3)C[C@@H]2O1)N1CCOCC1`: -2.56%; for `Cc1oncc1C(=O)N1CCC2(CC1)CC(N1CCOCC1)C2`: -2.69%. The same measure for `Fc1cnc(N2CCCC3(CN(Cc4ccccc4)CCO3)C2)nc1` (stereo unspecified): 12.4%; for `O=C(NCc1ccco1)[C@H]1C[C@H]2OCC[C@H]2N(C(=O)c2ccncc2)C1`: -5.34%. The same measure for `CN1CCN(Cc2cccnc2)C2(CCN(Cc3ccccn3)C2)C1=O` (stereo unspecified): -3.66%; for `O=C(c1ncccn1)N1C[C@H]2CCC[C@@]2(COCc2ccncc2)C1`: -3.08%. Take `COc1cccc(C=CCCN2CCC(C(=O)N3CCCC3)CC2)c1`: the cytotoxicity at 10 µM amounted to 7.09%. The same measure for `CC(C)=CCN1C(=O)[C@@H]2CC[C@H]1CN(C(=O)CCc1nnc(Cl)[nH]1)C2`: 2.96%; for `O=C(NCC1(COc2cnccn2)C[C@@H](O)[C@@H](O)C1)C1CCCC1` (stereo partly specified): -1.81%.
